Measurements: ChEMBL document CHEMBL3526150, “Stereoselective interaction of pantoprazole with ABCG2. I. Drug accumulation in rat milk” (Drug Metab Dispos, 2012)

Experiments:
[1] = Drug uptake in jugular and femoral vein-cannulated lactating Sprague-Dawley rat milk at 0.4 mg/ml, iv administered as infusion after 8 hrs by LC-MS analysis in presence of GF120918; assay type: ADME, organism-based; settings: in vivo
Outline: (§1)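 Lactating Sprague-Dawley rats on days 10–12 postpartum, cannulated. i.v. bolus of GF120918 (10 mg/kg in DMSO) or DMSO alone, then 10 min later an 8 h i.v. infusion of racemic drug in saline (0.4 mg/ml/h). Serum sampled at 2, 4, 6, 8 h. Milk collected by manual expression under light ketamine anesthesia at 8 h. Isomers quantified by LC-MS with zonisamide internal standard. n=5.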

[2] = Drug uptake in jugular and femoral vein-cannulated lactating Sprague-Dawley rat milk at 0.4 mg/ml, iv administered as infusion after 8 hrs by LC-MS analysis; assay type: ADME, organism-based; settings: in vivo; outline: as §1
MDCK = assay: Asymmetrical efflux ratio of permeability in MDCK cells at 25 uM after 1 hr; assay type: ADME, cell-based, Canis lupus familiaris; settings: dog
Outline: (§2)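 Rat Abcg2-transfected and empty-vector MDCKII cells seeded at 1.0×10^6 cells/well on 3.0 μm Transwell filters, grown 4 days to TEER >200 Ω·cm². Racemic pantoprazole donor at 25 μM, 37°C, 5% CO2. Receiver sampled at 1, 2, 3, 4 h; [³H]mannitol checked monolayer integrity. Efflux ratio taken at 1 h from initial rates; n=3.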

Serum [3] = assay: (§3) Fraction unbound in jugular and femoral vein-cannulated lactating Sprague-Dawley rat serum at 0.4 mg/ml, iv administered as infusion after 8 hrs by equilibrium dialysis method; assay type: ADME, organism-based; settings: in vivo, 8 h
Outline: (§4)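 Equilibrium dialysis of rat serum and milk against 0.133 M phosphate buffer (serum pH 7.45, milk pH 6.8), 8 h at 37°C, in 0.5 ml cells. Serum levels used were those seen in the infusion study. Both sides measured by LC-MS. n=4.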

Rattus norvegicus = assay: (§5) Clearance in jugular and femoral vein-cannulated lactating Sprague-Dawley rat at 0.4 mg/ml, iv administered as infusion; assay type: ADME, organism-based; settings: in vivo
Outline: (§6)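 Lactating Sprague-Dawley rats on days 10–12 postpartum, jugular and femoral cannulated under ketamine/xylazine. Crossover design: i.v. bolus of GF120918 (10 mg/kg in DMSO) or DMSO 10 min before an 8 h i.v. infusion of racemic drug in saline (0.4 mg/ml/h). Enantiomers measured by chiral LC-MS. Clearance = infusion rate / mean serum level over 2–8 h. M/S = 8 h milk level / serum level. n=5.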

[4] = molecular target: T1, Broad substrate specificity ATP-binding cassette transporter ABCG2 (Rattus norvegicus, UniProt Q80W57); assay: Activity at rat ABCG2 expressed in MDCK cells assessed as asymmetrical efflux ratio of permeability at 25 uM after 1 hr; assay type: ADME, cell-based; outline: as §2
T1 sequence (Q80W57 whole entry): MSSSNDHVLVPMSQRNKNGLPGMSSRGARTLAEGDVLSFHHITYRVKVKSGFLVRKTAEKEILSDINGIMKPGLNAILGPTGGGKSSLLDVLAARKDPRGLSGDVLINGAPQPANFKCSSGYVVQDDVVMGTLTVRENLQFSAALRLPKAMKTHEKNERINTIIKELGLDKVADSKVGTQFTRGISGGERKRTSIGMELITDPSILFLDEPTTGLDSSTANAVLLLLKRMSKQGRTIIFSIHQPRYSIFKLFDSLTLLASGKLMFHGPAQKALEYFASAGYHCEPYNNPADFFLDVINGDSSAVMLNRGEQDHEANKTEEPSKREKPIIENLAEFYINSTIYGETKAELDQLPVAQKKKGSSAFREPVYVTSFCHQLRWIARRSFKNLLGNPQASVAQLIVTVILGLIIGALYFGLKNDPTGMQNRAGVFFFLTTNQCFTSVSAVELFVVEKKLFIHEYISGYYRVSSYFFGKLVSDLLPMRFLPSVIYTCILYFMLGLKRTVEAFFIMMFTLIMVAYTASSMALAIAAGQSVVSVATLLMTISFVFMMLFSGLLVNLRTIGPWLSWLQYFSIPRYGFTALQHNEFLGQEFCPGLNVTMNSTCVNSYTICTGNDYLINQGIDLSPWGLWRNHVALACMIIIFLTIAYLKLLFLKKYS

Serum [5] = assay: (§7) Drug uptake in jugular and femoral vein-cannulated lactating Sprague-Dawley rat serum at 0.4 mg/ml, iv administered as infusion after 2 hrs by LC-MS analysis; assay type: ADME, organism-based; settings: in vivo, 2 h; outline: as §1
[6] = Fraction unbound in jugular and femoral vein-cannulated lactating Sprague-Dawley rat whole milk at 0.4 mg/ml, iv administered as infusion after 8 hrs by equilibrium dialysis method; assay type: ADME, organism-based; outline: as §4
Serum [7] = assay: Drug uptake in jugular and femoral vein-cannulated lactating Sprague-Dawley rat serum at 0.4 mg/ml, iv administered as infusion after 2 hrs by LC-MS analysis in presence of GF120918; assay type: ADME, organism-based; settings: in vivo; outline: as §1
[8] = Dissociation constant, pKa of the compound; assay type: physicochemical
[9] = as §3; assay type: ADME, organism-based; settings: female, Sprague-Dawley, serum, 0.4 mg/ml; outline: as §4
[10] = as §5; assay type: ADME, organism-based; settings: female, Sprague-Dawley, in vivo, 0.4 mg/ml; outline: as §6
[11] = Ratio of drug level in milk to serum in jugular and femoral vein-cannulated lactating Sprague-Dawley rat at 0.4 mg/ml, iv administered as infusion in presence of GF120918; assay type: ADME, organism-based; settings: female, with GF120918
[12] = as §7; assay type: ADME, organism-based; settings: female, Sprague-Dawley, serum, 0.4 mg/ml, read-out: Drug uptake; outline: as §1
[13] = Protein binding in human serum; assay type: ADME, cell-free; settings: read-out: PB

Drug uptake [1] [µg/mL] | Drug uptake [2] [µg/mL] | Ratio (MDCK) | Fu (Serum [3]) [%] | CL (Rattus norvegicus) [mL/min/kg] | Ratio [4] | Drug uptake (Serum [5]) [µg/mL] | Fu ([6]; in vivo, 8 h) [%] | Drug uptake (Serum [7]) [%] | pKa [8] | fraction unbound at 8 h [9] | clearance [10] [mL/min/kg] | Kp [11] | concentration at 2 h [12] [ng/mL] | fraction unbound at 8 h ([6]; female, Sprague-Dawley, whole milk, 0.4 mg/ml) | fraction unbound [13] | SMILES
0.53 | 0.64 | 0.9 | 2.33 | 9.5 | 5.15 | 1.2 | 26 |  |  |  |  |  |  |  |  | COc1ccnc(C[S+]([O-])c2nc3cc(OC(F)F)ccc3[n-]2)c1OC.O.[Na+] (stereo in doubt; (+)) [PANTOPRAZOLE SODIUM]
1.1 | 2.26 |  |  |  | 1.51 |  |  | 37 | 3.9 | 0.0238 | 7.33 | 0.5 | 1630 | 0.271 |  | COc1ccnc(C[S+]([O-])c2nc3cc(OC(F)F)ccc3[n-]2)c1OC.O.[Na+] (stereo in doubt; (-)) [PANTOPRAZOLE SODIUM]
 |  |  |  |  |  |  |  |  |  |  |  |  |  |  | < 0.02 | COc1ccnc(C[S+]([O-])c2nc3ccc(OC(F)F)cc3[nH]2)c1OC (centres undefined) [PANTOPRAZOLE SODIUM]
